Active and inactive are the calls of the source. The calls are words filed in the database; no cut-off is given here.
Tests used:
SW480 [1] = assay: Cytotoxicity against human SW480 cells assessed as reduction in cell viability at 10 uM after 24 hrs by MTS assay; type: functional
Procedure, shortened: (§1)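 Cells seeded at 5 × 10^3/well and cultured overnight, then exposed to compounds for 24 h. Viability read by MTS. Media: SW480 in RPMI1640, A549 in DMEM, MCF7 in MEM. Irinotecan positive control.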

HepG2 [2] = assay: Cytotoxicity against human HepG2 cells assessed as reduction in cell viability at 10 uM after 24 hrs by MTS assay; type: functional
A549 [3] = assay: Cytotoxicity against human A549 cells assessed as reduction in cell viability at 10 uM after 24 hrs by MTS assay; type: functional; procedure, shortened: as §1
MCF7 [4] = assay: Cytotoxicity against human MCF7 cells assessed as reduction in cell viability at 10 uM after 24 hrs by MTS assay; type: functional; procedure, shortened: as §1
HepG2 [5] = assay: Cytotoxicity against human HepG2 cells assessed as reduction in cell viability after 24 hrs by MTS assay; type: functional, cell-based; conditions: HepG2, 24 h
Procedure, shortened: (§2)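 Cells seeded at 5 × 10^3/well and cultured overnight, then exposed to compounds for 24 h. Viability read by MTS. Media: SW480 in RPMI1640, A549 in DMEM, MCF7 in MEM. […] Irinotecan positive control.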

SW480 [6] = assay: Cytotoxicity against human SW480 cells assessed as reduction in cell viability after 24 hrs by MTS assay; type: functional, cell-based; conditions: SW480, 24 h; procedure, shortened: as §2
A549 [7] = assay: Cytotoxicity against human A549 cells assessed as reduction in cell viability after 24 hrs by MTS assay; type: functional, cell-based; conditions: A549, 24 h; procedure, shortened: as §2
MCF7 [8] = assay: Cytotoxicity against human MCF7 cells assessed as reduction in cell viability after 24 hrs by MTS assay; type: functional, cell-based; conditions: MCF7, 24 h; procedure, shortened: as §2
[9] = biological target: T1, Tyrosinase (Homo sapiens) (UniProt P14679); assay: Inhibition of tyrosinase (unknown origin) using L-tyrosine as substrate assessed as oxidation of L-tyrosine at 20 uM after 15 mins
T1 sequence (whole entry): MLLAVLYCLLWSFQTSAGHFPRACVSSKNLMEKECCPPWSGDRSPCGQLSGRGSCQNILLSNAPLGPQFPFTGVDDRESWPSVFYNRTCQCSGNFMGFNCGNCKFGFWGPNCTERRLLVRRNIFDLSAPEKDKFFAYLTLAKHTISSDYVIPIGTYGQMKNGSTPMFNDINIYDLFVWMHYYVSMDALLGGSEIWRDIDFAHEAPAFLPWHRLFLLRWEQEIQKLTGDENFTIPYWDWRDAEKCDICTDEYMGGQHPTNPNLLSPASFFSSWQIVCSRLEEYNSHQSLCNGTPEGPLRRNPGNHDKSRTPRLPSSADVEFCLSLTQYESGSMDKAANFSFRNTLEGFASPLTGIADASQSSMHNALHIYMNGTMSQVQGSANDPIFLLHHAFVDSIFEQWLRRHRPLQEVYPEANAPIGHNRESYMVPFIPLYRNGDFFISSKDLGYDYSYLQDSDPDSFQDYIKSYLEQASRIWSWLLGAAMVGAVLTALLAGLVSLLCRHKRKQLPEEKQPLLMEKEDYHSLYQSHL
Procedure, shortened: (§3)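 Tyrosinase at 333 U/mL (stock) in 45 mM sodium phosphate, pH 6.6, with 2 mM L-tyrosine (stock). Incubated 37 °C for 15 min; oxidation read at 492 nm. Screened at 20 μM; dose-response for IC50. Glyasperin C positive control.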

Tyrosinase = biological target: T2, Tyrosinase (Homo sapiens, UniProt P14679); assay: Inhibition of tyrosinase (unknown origin) using L-tyrosine as substrate assessed as oxidation of L-tyrosine after 15 mins; procedure, shortened: as §3
T2 sequence (P14679 whole entry): T1 sequence (whole entry)

Influenza A virus = assay: Antiviral activity against Influenza A virus A/WSN/33(H1N1) infected in MDCK cells at 100 uM preincubated with virus for 15 mins followed by cells addition measured at 36 hrs post infection; type: functional, A/WSN/1933(H1N1)
Procedure, shortened: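 MDCK canine kidney cells grown in DMEM and infected with influenza A/WSN/33 (H1N1). Compounds screened at 100 μM. Oseltamivir phosphate served as the positive control.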

RAW264.7 [10] = assay: Antiinflammatory activity in mouse RAW264.7 cells assessed as inhibition of LPS-induced nitric oxide production after 24 hrs by Griess assay; type: functional, cell-based; conditions: RAW264.7, 24 h
Procedure, shortened: (§4)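 RAW264.7 cells plated at 1.2 × 10^5/well in RPMI1640 and co-treated with compound and 1 μg/mL LPS for 24 h. Nitrite in medium read with Griess reagent (sulfanilamide/naphthylethylenediamine, phosphoric acid) after 15 min at 37 °C, absorbance 540 nm. […] Curcumin positive control.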

SW480 [11] = assay: Inhibition of NFkappaB transcription in human SW480 cells at 10 uM by luciferase reporter gene assay; type: cell-based
Procedure, shortened: (§5)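 SW480 cells (RPMI1640) stably transfected with an NF-κB luciferase reporter. […] MG132 positive control.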

[12] = (§6) Inhibition of NFkappaB transcription in human SW480 cells at by luciferase reporter gene assay; type: cell-based; procedure, shortened: as §5
SW480 [13] = assay: as §6; type: cell-based; procedure, shortened: as §5
[14] = biological target: T3, Tyrosine-protein phosphatase non-receptor type 1 (Homo sapiens) (UniProt P18031); assay: Inhibition of recombinant human PTP1B assessed as hydrolysis of p-nitrophenyl phosphate at 25 uM after 30 mins relative to control
T3 sequence (whole entry): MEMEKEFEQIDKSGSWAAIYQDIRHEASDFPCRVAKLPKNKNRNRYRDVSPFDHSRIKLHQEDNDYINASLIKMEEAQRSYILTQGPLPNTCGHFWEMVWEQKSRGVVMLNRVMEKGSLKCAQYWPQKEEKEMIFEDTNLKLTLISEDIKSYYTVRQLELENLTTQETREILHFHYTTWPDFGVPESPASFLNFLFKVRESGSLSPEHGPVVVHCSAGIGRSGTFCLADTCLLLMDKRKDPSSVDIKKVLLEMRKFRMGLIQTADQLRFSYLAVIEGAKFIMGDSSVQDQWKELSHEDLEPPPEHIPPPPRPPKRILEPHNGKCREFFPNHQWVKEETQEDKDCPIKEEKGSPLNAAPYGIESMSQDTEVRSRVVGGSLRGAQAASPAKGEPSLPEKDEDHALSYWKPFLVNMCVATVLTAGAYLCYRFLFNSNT

[15] = biological target: T4, Nuclear factor erythroid 2-related factor 2 (Homo sapiens) (UniProt Q16236); assay: Activation of NRF2 transcription in human HepG2C8 cells at 10 uM after 6 hrs by luciferase reporter gene assay relative to control; type: cell-based
T4 sequence (whole entry): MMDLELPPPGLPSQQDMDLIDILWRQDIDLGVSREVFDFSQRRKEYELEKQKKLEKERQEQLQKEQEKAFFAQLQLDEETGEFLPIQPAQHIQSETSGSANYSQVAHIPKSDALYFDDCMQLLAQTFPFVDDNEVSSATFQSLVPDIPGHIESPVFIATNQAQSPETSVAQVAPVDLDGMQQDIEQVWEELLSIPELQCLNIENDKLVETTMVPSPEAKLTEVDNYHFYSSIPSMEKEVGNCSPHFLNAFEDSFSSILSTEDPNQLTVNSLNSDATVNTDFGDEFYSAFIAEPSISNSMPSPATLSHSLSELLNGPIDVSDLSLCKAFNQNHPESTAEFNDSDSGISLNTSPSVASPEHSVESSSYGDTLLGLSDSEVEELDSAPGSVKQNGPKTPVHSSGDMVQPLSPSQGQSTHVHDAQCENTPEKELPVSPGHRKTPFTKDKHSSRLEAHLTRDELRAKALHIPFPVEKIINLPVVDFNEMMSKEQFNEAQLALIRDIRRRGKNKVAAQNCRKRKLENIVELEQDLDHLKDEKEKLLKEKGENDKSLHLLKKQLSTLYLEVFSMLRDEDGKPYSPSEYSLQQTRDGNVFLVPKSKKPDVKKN
Procedure, shortened: (§7)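 Luciferase reporter in HepG2C8 cells, which are HepG2 stably transfected with an Nrf2 luciferase reporter and grown in MEM. Screened at 10 μM, with dose-response over 2.5−40 μM. Activity expressed as fold of control. tBHQ positive control.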

[16] = biological target: T4, Nuclear factor erythroid 2-related factor 2 (Homo sapiens); assay: Activation of NRF2 transcription in human HepG2C8 cells after 6 hrs by luciferase reporter gene assay; type: cell-based; procedure, shortened: as §7
HepG2 [17] = assay: Toxicity in human HepG2 cells at 20 to 40 uM; type: cell-based; conditions: hepg2, 40 µM
[18] = biological target: T4, Nuclear factor erythroid 2-related factor 2 (Homo sapiens); assay: Activation of NRF2 transcription in human HepG2C8 cells at 100 uM after 6 hrs by luciferase reporter gene assay relative to control; type: cell-based
[19] = biological target: T5, Tyrosine-protein phosphatase non-receptor type 1 (Homo sapiens, UniProt P18031); assay: Inhibition of recombinant human PTP1B assessed as hydrolysis of p-nitrophenyl phosphate
T5 sequence (P18031 whole entry): T3 sequence (whole entry)

MDCK = assay: Cytotoxicity against MDCK cells after 36 hrs; type: cell-based, Canis lupus familiaris; conditions: dog
RAW264.7 [20] = assay: Antiinflammatory activity in mouse RAW264.7 cells assessed as inhibition of LPS-induced nitric oxide production at 10 uM after 24 hrs by Griess assay; type: functional; conditions: RAW264.7, 24 h; procedure, shortened: as §4
Acetylcholinesterase [21] = biological target: T6, Acetylcholinesterase (Homo sapiens, UniProt P22303); assay: Inhibition AChE (unknown origin) using ATCI as substrate assessed as hydrolysis of ATCI after 10 mins measured every 1 min for 10 times
T6 sequence (P22303 whole entry): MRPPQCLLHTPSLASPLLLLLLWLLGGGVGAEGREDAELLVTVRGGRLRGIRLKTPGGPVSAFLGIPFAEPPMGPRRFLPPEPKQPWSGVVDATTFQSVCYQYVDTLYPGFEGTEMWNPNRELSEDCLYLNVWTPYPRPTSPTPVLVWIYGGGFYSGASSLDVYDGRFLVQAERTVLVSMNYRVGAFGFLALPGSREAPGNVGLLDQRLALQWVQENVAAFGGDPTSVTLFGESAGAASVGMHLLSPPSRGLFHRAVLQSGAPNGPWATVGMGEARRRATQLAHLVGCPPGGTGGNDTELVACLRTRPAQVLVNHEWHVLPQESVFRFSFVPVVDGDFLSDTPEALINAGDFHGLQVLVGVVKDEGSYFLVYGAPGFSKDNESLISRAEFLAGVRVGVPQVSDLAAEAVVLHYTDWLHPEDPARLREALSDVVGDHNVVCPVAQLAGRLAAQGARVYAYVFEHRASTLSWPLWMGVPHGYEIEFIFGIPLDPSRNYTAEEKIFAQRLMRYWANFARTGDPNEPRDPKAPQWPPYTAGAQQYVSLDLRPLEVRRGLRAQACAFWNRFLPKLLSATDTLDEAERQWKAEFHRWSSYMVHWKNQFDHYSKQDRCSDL

Acetylcholinesterase [22] = biological target: T6, Acetylcholinesterase; assay: Inhibition AChE (unknown origin) using ATCI as substrate assessed as hydrolysis of ATCI at 25 uM measured every 1 min for 10 times
Procedure, shortened: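 Commercial AChE (added as 0.025 U/mL solution) in Tris-HCl (30 mM, pH 8.0) with DTNB (added as 0.26 mM) and ATCI substrate (added as 0.2 mM); 200 μL mixture at room temperature. Thiocholine release read at 405 nm every min, 10 reads; linear slope taken as rate. Screening at 25 μM; galanthamine positive control.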

RAW264.7 [23] = assay: Antiinflammatory activity in mouse RAW264.7 cells assessed as inhibition of LPS-induced nitric oxide production at 20 uM after 24 hrs by Griess assay; type: functional; conditions: RAW264.7, 24 h; procedure, shortened: as §4

| Compound | IC50 (HepG2 [5]) [µM] | IC50 (SW480 [6]) [µM] | IC50 (A549 [7]) [µM] | IC50 (MCF7 [8]) [µM] | Activity (Influenza A virus) [%] | IC50 (RAW264.7 [10]) [µM] | inhibition [14] [%] | fold change (FC) [15] | further results |
| --- | --- | --- | --- | --- | --- | --- | --- | --- | --- |
| COc1cc2c(c(OC)c1CC=C(C)C)C[C@H](c1ccc(O)cc1O)CO2 [GLYASPERIN D] | 3.8 | 7.2 | 12.9 | 6.7 |  |  |  |  | Activity (SW480 [1]): 78%; Activity (HepG2 [2]): 99%; Activity (A549 [3]): 25%; Activity (MCF7 [4]): 98%; inhibition [9]: > 95%; IC50 (Tyrosinase): 0.154 µM |
| COc1c(CC=C(C)C)c(O)cc2oc(-c3ccc(O)cc3O)cc12 [LICOCOUMARONE] |  |  |  |  | >30 | 8.5 | > 90 |  | inhibition (SW480 [11]): > 30%; IC50 [12]: 5.1 µM; inhibition (SW480 [13]): Dose-dependent effect |
| CC(C)=CCc1c(O)cc2occ(-c3ccc(O)cc3O)c(=O)c2c1O [UNCINANONE A] |  |  |  |  | >30 |  |  | 6.68 | Activity [16]: Dose-dependent effect; Activity (HepG2 [17]): Toxic |
| CC(C)(C)c1cc(O)ccc1O |  |  |  |  |  |  |  | 1.51 | fold change (FC) [18]: 4.34 |
| CC(C)=CCc1cc(-c2coc3cc(O)c(CC=C(C)C)c(O)c3c2=O)cc(O)c1O | 4.4 | 6.5 | 6.4 | 6.6 |  |  | > 95 |  | IC50 [19]: 3 µM; Activity (MDCK): Toxic |
| COc1c2c(cc(O)c1CC=C(C)C)OCC(c1ccc(O)cc1O)=C2 |  |  |  |  | >30 | 8.1 |  | 4.7 | inhibition at 10 µM (RAW264.7 [20]): > 50%; inhibition [9]: inactive |
| COc1c(CC=C(C)C)c(O)cc2c1C[C@H](c1ccc(O)c(CC=C(C)C)c1O)CO2 [LICORICIDIN] | 0.3 | 7.1 | 6.9 | 5.2 |  |  | > 95 |  | IC50 (Acetylcholinesterase [21]): 15.5 µM; inhibition (Acetylcholinesterase [22]): 82%; Activity (MDCK): Toxic |
| COc1cc(/C=C/C(=O)CC(=O)/C=C/c2ccc(O)c(OC)c2)ccc1O [CURCUMIN] |  |  |  |  |  | 19.1 |  |  | inhibition at 10 µM (RAW264.7 [20]): 12%; inhibition at 20 µM (RAW264.7 [23]): 53% |

Source: ChEMBL document CHEMBL3808312, “Bioactive Constituents of Glycyrrhiza uralensis (Licorice): Discovery of the Effective Components of a Traditional Herbal Medicine” (J Nat Prod, 2016)
